Experimental data from ChEMBL document CHEMBL1142636 (2000).
≈ marks a conversion by molar mass, not a printed value.

How the values were obtained:
[1] = test system: UO-31; experiment: Growth inhibition of human UO31 cells; assay type: functional
Summary of the method: (§1)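 Tested at the NCI in its human disease-oriented in vitro screen of 60 tumour cell lines, following the Monks et al. methods. Activity is expressed as GI50, given as log molar values.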

[2] = test system: TK-10; experiment: Growth inhibition of human TK10 cells; assay type: functional; summary of the method: as §1
[3] = test system: SN12C; experiment: Growth inhibition of human SN12C cells; assay type: functional; summary of the method: as §1
[4] = test system: RXF 393; experiment: Growth inhibition of human […] cells; assay type: functional
[5] = test system: CAKI-1; experiment: Growth inhibition of human CAKI1 cells; assay type: functional
[6] = test system: ACHN; experiment: Growth inhibition of human ACHN cells; assay type: functional
[7] = test system: 786-0; experiment: Growth inhibition of human 786-0 cells; assay type: functional
[8] = test system: SK-OV-3; experiment: Growth inhibition of human SK-OV-3 cells; assay type: functional; summary of the method: as §1
[9] = Growth inhibition of human OVACR8 cells; assay type: functional
[10] = Growth inhibition of human OVACR5 cells; assay type: functional
[11] = Growth inhibition of human OVACR4 cells; assay type: functional
[12] = Growth inhibition of human […] cells; assay type: functional
[13] = test system: IGROV-1; experiment: Growth inhibition of human IGROV1 cells; assay type: functional
[14] = test system: UACC-62; experiment: Growth inhibition of human UACC62 cells; assay type: functional; summary of the method: as §1
[15] = test system: UACC-257; experiment: Growth inhibition of human UACC257 cells; assay type: functional; summary of the method: as §1
[16] = test system: SK-MEL-5; experiment: Growth inhibition of human SK-MEL-5 cells; assay type: functional; summary of the method: as §1
[17] = test system: SK-MEL-28; experiment: Growth inhibition of human SK-MEL-28 cells; assay type: functional; summary of the method: as §1
[18] = test system: SK-MEL-2; experiment: Growth inhibition of human SK-MEL-2 cells; assay type: functional; summary of the method: as §1
[19] = test system: M14; experiment: Growth inhibition of human M14 cells; assay type: functional
[20] = test system: Malme-3M; experiment: Growth inhibition of human MALME-3M cells; assay type: functional
[21] = test system: XF498; experiment: Growth inhibition of human XF498 cells; assay type: functional; summary of the method: as §1
[22] = test system: U-251; experiment: Growth inhibition of human U251 cells; assay type: functional; summary of the method: as §1
[23] = test system: SNB-75; experiment: Growth inhibition of human SNB75 cells; assay type: functional; summary of the method: as §1
[24] = test system: SNB-19; experiment: Growth inhibition of human SNB19 cells; assay type: functional; summary of the method: as §1
[25] = test system: SF-539; experiment: Growth inhibition of human SF539 cells; assay type: functional; summary of the method: as §1
[26] = test system: SF-295; experiment: Growth inhibition of human SF295 cells; assay type: functional; summary of the method: as §1
[27] = test system: SF-268; experiment: Growth inhibition of human SF268 cells; assay type: functional; summary of the method: as §1
[28] = test system: SW-620; experiment: Growth inhibition of human SW620 cells; assay type: functional; summary of the method: as §1
[29] = test system: KM-20L2; experiment: Growth inhibition of human KM20L2 cells; assay type: functional
[30] = test system: KM12; experiment: Growth inhibition of human KM12 cells; assay type: functional
[31] = test system: HT-29; experiment: Growth inhibition of human HT29 cells; assay type: functional
[32] = test system: HCT-15; experiment: Growth inhibition of human HCT15 cells; assay type: functional
[33] = test system: HCT-116; experiment: Growth inhibition of human HCT116 cells; assay type: functional
[34] = test system: HCC 2998; experiment: Growth inhibition of human HCC2998 cells; assay type: functional
[35] = test system: DLD-1; experiment: Growth inhibition of human DLD1 cells; assay type: functional
[36] = test system: COLO 205; experiment: Growth inhibition of human COLO205 cells; assay type: functional
[37] = test system: DMS-273; experiment: Growth inhibition of human DMS273 cells; assay type: functional
[38] = Growth inhibition of human DMS144 cells; assay type: functional
[39] = Growth inhibition of human LXFL529 cells; assay type: functional; settings: LXFL 529
[40] = test system: NCI-H522; experiment: Growth inhibition of human NCI-H522 cells; assay type: functional
[41] = test system: NCI-H460; experiment: Growth inhibition of human NCI-H460 cells; assay type: functional
[42] = test system: NCI-H322M; experiment: Growth inhibition of human NCI-H322M cells; assay type: functional
[43] = test system: NCI-H226; experiment: Growth inhibition of human NCI-H226 cells; assay type: functional
[44] = test system: HOP-92; experiment: Growth inhibition of human HOP92 cells; assay type: functional
[45] = test system: HOP-62; experiment: Growth inhibition of human HOP62 cells; assay type: functional
[46] = test system: HOP-18; experiment: Growth inhibition of human HOP18 cells; assay type: functional
[47] = test system: EKVX; experiment: Growth inhibition of human EKVX cells; assay type: functional
[48] = test system: A549; experiment: Growth inhibition of human A549 cells; assay type: functional
[49] = test system: SR; experiment: Growth inhibition of human SR cells; assay type: functional; summary of the method: as §1
[50] = Growth inhibition of human RPMI8266 cells; assay type: functional
[51] = test system: MOLT-4; experiment: Growth inhibition of human MOLT4 cells; assay type: functional
[52] = test system: K562; experiment: Growth inhibition of human K562 cells; assay type: functional
[53] = Growth inhibition of human HL60(TB) cells; assay type: functional, HL-60(TB); settings: HL-60
[54] = test system: CCRF-CEM; experiment: Growth inhibition of human CCRF-CEM cells; assay type: functional
[55] = test system: KB; experiment: Growth inhibition of human KB cells; assay type: functional; settings: read-out: ED50 (the source's name)
Summary of the method: (§2)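 In-house cytotoxicity assay following an NCI protocol, run on a panel of human tumour lines: KB nasopharyngeal epidermoid carcinoma and HCT-8 ileocecal adenocarcinoma. Potency is reported as ED50 in µg/mL.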

[56] = test system: HCT-8; experiment: Growth inhibition of human HCT8 cells; assay type: functional; settings: read-out: ED50 (the source's name); summary of the method: as §2
[57] = test system: Hs-578T; experiment: Growth inhibition of human HS578T cells; assay type: functional
[58] = test system: MDA-MB-231; experiment: Growth inhibition of human MDA-MB-231 cells; assay type: functional
[59] = test system: MCF7; experiment: Growth inhibition of human MCF7 cells; assay type: functional
[60] = test system: DU-145; experiment: Growth inhibition of human DU145 cells; assay type: functional
[61] = test system: PC-3; experiment: Growth inhibition of human PC3 cells; assay type: functional
[62] = test system: A498; experiment: Growth inhibition of human A498 cells; assay type: functional
[63] = test system: M19-MEL; experiment: Growth inhibition of human M19-MEL cells; assay type: functional
[64] = test system: LOX IMVI; experiment: Growth inhibition of human LOX IMVI cells; assay type: functional
[65] = test system: NCI-H23; experiment: Growth inhibition of human NCI-H23 cells; assay type: functional
[66] = test system: MDA-MB-435; experiment: Growth inhibition of human MDA-MB-435 cells; assay type: functional
[67] = test system: MDA-N; experiment: Growth inhibition of human MDA-N cells; assay type: functional
[68] = test system: BT-549; experiment: Growth inhibition of human BT549 cells; assay type: functional
[69] = test system: T47D; experiment: Growth inhibition of human T47D cells; assay type: functional; summary of the method: as §1
[70] = Growth inhibition of human MCF7/ADR-RES cells; assay type: functional; settings: NCI/ADR-RES
[71] = read-out: ED50 (the source's name)

CC1=CC(=O)c2[nH]c3ccccc3c2C1=O [MURRAYAQUINONE A]
GI50 [1]: 3.98 µM | GI50 [2]: 5.01 µM | GI50 [3]: 4.57 µM | GI50 [4]: 3.47 µM | GI50 [5]: 14.5 µM | GI50 [6]: 4.17 µM | GI50 [7]: 4.27 µM | GI50 [8]: 20.9 µM | GI50 [9]: 3.98 µM | GI50 [10]: 5.37 µM | GI50 [11]: 4.17 µM | GI50 [12]: 4.57 µM | GI50 [13]: 6.61 µM | GI50 [14]: 4.17 µM | GI50 [15]: 4.57 µM | GI50 [16]: 4.27 µM | EC50 [16, 71]: 2.58 µg/mL (≈ 12.2 µM) | GI50 [17]: 4.47 µM | GI50 [18]: 5.37 µM | GI50 [19]: 4.17 µM | GI50 [20]: 4.9 µM | GI50 [21]: 4.37 µM | GI50 [22]: 15.5 µM | GI50 [23]: 4.37 µM | GI50 [24]: 25.1 µM | GI50 [25]: 4.27 µM | GI50 [26]: 4.37 µM | GI50 [27]: 4.37 µM | GI50 [28]: 3.98 µM | GI50 [29]: 25.1 µM | GI50 [30]: 4.37 µM | GI50 [31]: 17.8 µM | GI50 [32]: 4.17 µM | GI50 [33]: 4.47 µM | GI50 [34]: 7.08 µM | GI50 [35]: 5.01 µM | GI50 [36]: 4.07 µM | EC50 [36, 71]: 3.85 µg/mL (≈ 18.2 µM) | GI50 [37]: 4.27 µM | GI50 [38]: 4.27 µM | GI50 [39]: 4.27 µM | GI50 [40]: 3.8 µM | GI50 [41]: 8.13 µM | GI50 [42]: 25.1 µM | GI50 [43]: 6.61 µM | GI50 [44]: 3.98 µM | GI50 [45]: 25.1 µM | GI50 [46]: 3.39 µM | GI50 [47]: 4.07 µM | GI50 [48]: 25.1 µM | GI50 [49]: 5.75 µM | GI50 [50]: 5.89 µM | GI50 [51]: 5.37 µM | GI50 [52]: 5.62 µM | GI50 [53]: 4.07 µM | GI50 [54]: 3.31 µM | EC50 [55]: 5.18 µg/mL (≈ 24.5 µM) | EC50 [56]: 5.5 µg/mL (≈ 26 µM)

COc1cc(C(=O)O)cc2c1[nH]c1ccccc12 [MUKOEIC ACID]
GI50 [57]: 25.1 µM | GI50 [58]: 25.1 µM | GI50 [59]: 25.1 µM | GI50 [60]: 25.1 µM | GI50 [61]: 25.1 µM | GI50 [1]: 25.1 µM | GI50 [2]: 25.1 µM | GI50 [3]: 25.1 µM | GI50 [4]: 25.1 µM | GI50 [5]: 25.1 µM | GI50 [6]: 25.1 µM | GI50 [62]: 25.1 µM | GI50 [7]: 25.1 µM | GI50 [8]: 25.1 µM | GI50 [9]: 25.1 µM | GI50 [10]: 25.1 µM | GI50 [11]: 25.1 µM | GI50 [12]: 25.1 µM | GI50 [13]: 25.1 µM | GI50 [14]: 25.1 µM | GI50 [15]: 25.1 µM | GI50 [16]: 25.1 µM | GI50 [17]: 25.1 µM | GI50 [18]: 25.1 µM | GI50 [63]: 25.1 µM | GI50 [19]: 25.1 µM | GI50 [20]: 25.1 µM | GI50 [64]: 25.1 µM | GI50 [22]: 25.1 µM | GI50 [23]: 25.1 µM | GI50 [24]: 25.1 µM | GI50 [25]: 25.1 µM | GI50 [26]: 25.1 µM | GI50 [27]: 25.1 µM | GI50 [28]: 25.1 µM | GI50 [29]: 25.1 µM | GI50 [30]: 25.1 µM | GI50 [31]: 25.1 µM | GI50 [32]: 25.1 µM | GI50 [33]: 25.1 µM | GI50 [34]: 25.1 µM | GI50 [35]: 25.1 µM | GI50 [36]: 25.1 µM | GI50 [37]: 25.1 µM | GI50 [38]: 25.1 µM | GI50 [39]: 25.1 µM | GI50 [40]: 25.1 µM | GI50 [41]: 25.1 µM | GI50 [42]: 25.1 µM | GI50 [65]: 25.1 µM | GI50 [43]: 25.1 µM | GI50 [44]: 25.1 µM | GI50 [45]: 25.1 µM | GI50 [46]: 25.1 µM | GI50 [47]: 25.1 µM | GI50 [48]: 25.1 µM | GI50 [49]: 25.1 µM | GI50 [50]: 25.1 µM | GI50 [51]: 25.1 µM | GI50 [52]: 25.1 µM | GI50 [53]: 25.1 µM | GI50 [54]: 25.1 µM | GI50 [66]: 25.1 µM | GI50 [67]: 25.1 µM | GI50 [68]: 25.1 µM | GI50 [69]: 25.1 µM | GI50 [70]: 25.1 µM
